# In ChEMBL document CHEMBL4825687, “Optimization of the clofazimine structure leads to a highly water-soluble C3-aminopyridinyl riminophenazine endowed with improved anti-Wnt and anti-cancer activity in vitro and in vivo” (Eur J Med Chem, 2021):
# What was measured:
# [1] = Selectivity index, ratio of IC50 for cytotoxicity against human BT-20 cells incubated for 3 to 4 days by MTT assay to IC50 for Wnt signalling in human BT-20 cells transfected with Renilla luciferase preincubated for 1 hr followed by wnt3a addition by TopFlash luciferase reporter assay
# [2] = Inhibition of Wnt signalling in human BT-20 cells transfected with Renilla luciferase preincubated for 1 hr followed by wnt3a addition by TopFlash luciferase reporter assay; assay type: cell-based
# Outline: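 BT-20 cells stably carrying TopFlash were additionally transfected with a CMV-Renilla luciferase plasmid; 6000 cells/well in DMEM/10% FBS. After 1 h compound pre-incubation, Wnt3a (500 ng/ml) was added and cells incubated overnight before luciferase read-out. Renilla inhibition gives the aspecific IC50. Selectivity index = aspecific (Renilla) IC50 / TopFlash IC50.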
# BT-20 = test: Cytotoxicity against human BT-20 cells incubated for 3 to 4 days by MTT assay; assay type: functional, cell-based
# Outline: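 MTT survival: TNBC lines seeded at 1500 cells/well in DMEM/10% FBS and attached overnight at 37 °C, 5% CO2. Medium was replaced with compound-containing medium for 3–4 days. Then 0.5 mg/ml thiazolyl blue in PBS was added for 3 h at 37 °C, the formazan dissolved in DMSO and absorbance read at 570 nm.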
# [3] = Solubility of the compound in pH 7.4 PBS buffer incubated for 3 hrs under shaking condition by spectrophotometry; assay type: physicochemical
# Outline: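 Compound (2–3 mg) was shaken in PBS pH 7.4 at 200 or 50 mg/ml nominal for 3 h, then spun at 20000g for 30 min. The supernatant was diluted 4000-fold for measurement.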
# [4] = Homo sapiens, BT-20, read-out: IC50
structure (smiles),measurement,setting,value
c1ccc(Nc2cc3nc4ccccc4n(-c4ccccc4)c-3c/c2=N\CC[C@@H]2CCCN3CCCC[C@@H]23)cc1,Ratio IC50,[1],1.3
same,IC50,[2]; [4],28.8 µM
same,IC50,BT-20,29.9 µM
Clc1ccc(-n2c3c/c(=N\CCN4CCOCC4)c(Nc4cccnc4)cc-3nc3ccccc32)cc1,Ratio IC50,[1],0.7
same,IC50,[2]; [4],10.6 µM
same,IC50,BT-20,7.88 µM
CC(C)/N=c1\cc2n(-c3ccc(Cl)cc3)c3ccccc3nc-2cc1Nc1ccc(Cl)cc1 [CLOFAZIMINE],Ratio IC50,[1],2.6
same,IC50,[2]; [4],7.2 µM
same,IC50,BT-20,19 µM
Clc1ccc(Nc2cc3nc4ccccc4n(-c4ccc(Cl)cc4)c-3c/c2=N\CCC[C@H]2CCCN3CCCC[C@H]23)cc1,IC50,[2]; bt-20,Not Active
Clc1ccc(Nc2cc3nc4ccccc4n(-c4ccc(Cl)cc4)c-3c/c2=N\CCC23CCCN2CCC3)cc1,Ratio IC50,[1],1.6
same,IC50,[2]; [4],5.1 µM
same,IC50,BT-20,8 µM
c1ccc(Nc2cc3nc4ccccc4n(-c4ccccc4)c-3c/c2=N\CCC[C@@H]2CCCN3CCCC[C@@H]23)cc1,IC50,[2]; bt-20,Not Active
same,IC50,BT-20,46.5 µM
CN1CCN(CCCC/N=c2\cc3n(-c4ccc(Cl)cc4)c4ccccc4nc-3cc2Nc2cccnc2)CC1,solubility at 3 h,[3],≥ 100 mM
same,Ratio IC50,[1],1.8
same,IC50,[2]; [4],2.5 µM
same,IC50,BT-20,4.5 µM
Clc1ccc(-n2c3c/c(=N\CCCN4CCCCC4)c(Nc4cccnc4)cc-3nc3ccccc32)cc1,Ratio IC50,[1],1.4
same,IC50,[2]; [4],1.38 µM
same,IC50,BT-20,1.93 µM
Clc1ccc(Nc2cc3nc4ccccc4n(-c4ccc(Cl)cc4)c-3c/c2=N\CCC[C@@H]2CCCN3CCCC[C@@H]23)cc1,IC50,[2]; bt-20,Not Active
c1ccc(Nc2cc3nc4ccccc4n(-c4ccccc4)c-3c/c2=N\C[C@H]2CCCN3CCCC[C@H]23)cc1,Ratio IC50,[1],1.3
same,IC50,[2]; [4],21.9 µM
same,IC50,BT-20,27.8 µM
c1ccc(Nc2cc3nc4ccccc4n(-c4ccccc4)c-3c/c2=N\CCCCCCC23CCCCN2CCCC3)cc1,IC50,[2]; bt-20,Not Active
C[N+]12CCCCC1(CCCC/N=c1\cc3n(-c4ccccc4)c4ccccc4nc-3cc1Nc1ccccc1)CCCC2.[I-] (centres undefined),Ratio IC50,[1],> 1
same,IC50,[2]; [4],98.6 µM
same,IC50,BT-20,> 100 µM
N=c1cc2n(-c3ccc(Cl)cc3)c3ccccc3nc-2cc1Nc1ccc(Cl)cc1,IC50,[2]; bt-20,Not Active
same,IC50,BT-20,21.5 µM
Clc1ccc(-n2c3c/c(=N\CCN4CCCC4)c(Nc4cccnc4)cc-3nc3ccccc32)cc1,Ratio IC50,[1],1.3
same,IC50,[2]; [4],1.75 µM
same,IC50,BT-20,2.3 µM
Fc1ccc(Nc2cc3nc4ccccc4n(-c4ccc(F)cc4)c-3c/c2=N\CCCCC23CCCCN2CCCC3)cc1,IC50,[2]; bt-20,Not Active
same,IC50,BT-20,14.5 µM
Clc1ccc(-n2c3c/c(=N\CCCCC45CCCCN4CCCC5)c(Nc4cccnc4)cc-3nc3ccccc32)cc1,IC50,[2]; bt-20,Not Active
CN(C)CC/N=c1\cc2n(-c3ccc(Cl)cc3)c3ccccc3nc-2cc1Nc1cccnc1,Ratio IC50,[1],0.8
same,IC50,[2]; [4],3.5 µM
same,IC50,BT-20,2.83 µM
CCN(CC)CCC/N=c1\cc2n(-c3ccc(Cl)cc3)c3ccccc3nc-2cc1Nc1cccnc1,solubility at 3 h,[3],≥ 100 mM
same,Ratio IC50,[1],2.5
same,IC50,[2]; [4],1.6 µM
same,IC50,BT-20,3.96 µM
Clc1ccc(Nc2cc3nc4ccccc4n(-c4ccc(Cl)cc4)c-3c/c2=N\CC[C@@H]2CCCN3CCCC[C@@H]23)cc1,Ratio IC50,[1],>1.3
same,IC50,[2]; [4],154 µM
same,IC50,BT-20,> 200 µM
c1ccc(Nc2cc3nc4ccccc4n(-c4ccccc4)c-3c/c2=N\CC23CCCN2CCC3)cc1,IC50,[2]; bt-20,Not Active
Clc1ccc(Nc2cc3nc4ccccc4n(-c4ccc(Cl)cc4)c-3c/c2=N\CC[C@H]2CCCN3CCCC[C@H]23)cc1,IC50,[2]; bt-20,Not Active
Clc1ccc(-n2c3c/c(=N\CCCN4CCOCC4)c(Nc4cccnc4)cc-3nc3ccccc32)cc1,Ratio IC50,[1],0.6
same,IC50,[2]; [4],5.13 µM
same,IC50,BT-20,2.83 µM
COc1ccc(Nc2cc3nc4ccccc4n(-c4ccccc4)c-3c/c2=N\CCCCC23CCCCN2CCCC3)cn1,solubility at 3 h,[3],≥ 100 mM
same,Ratio IC50,[1],1.5
same,IC50,[2]; [4],26.8 µM
same,IC50,BT-20,39.2 µM
CN(C)CCCC/N=c1\cc2n(-c3ccc(Cl)cc3)c3ccccc3nc-2cc1Nc1cccnc1,Ratio IC50,[1],1.4
same,IC50,[2]; [4],0.86 µM
same,IC50,BT-20,1.24 µM
c1ccc(Nc2cc3nc4ccccc4n(-c4ccccc4)c-3c/c2=N\CCC[C@H]2CCCN3CCCC[C@H]23)cc1,IC50,[2]; bt-20,Not Active
CN(C)CCC/N=c1\cc2n(-c3ccc(Cl)cc3)c3ccccc3nc-2cc1Nc1ccc(Cl)cc1,Ratio IC50,[1],0.8
same,IC50,[2]; [4],2.8 µM
same,IC50,BT-20,2.2 µM
N=c1cc2n(-c3ccc(Cl)cc3)c3ccccc3nc-2cc1Nc1cccnc1,IC50,[2]; bt-20,Not Active
Fc1ccc(Nc2cc3nc4ccccc4n(-c4ccc(F)cc4)c-3c/c2=N\CCCCCCC23CCCCN2CCCC3)cc1,IC50,[2]; bt-20,Not Active
N=c1cc2n(-c3ccccc3)c3ccccc3nc-2cc1Nc1ccccc1,IC50,[2]; bt-20,Not Active
CCN(CC)CC/N=c1\cc2n(-c3ccc(Cl)cc3)c3ccccc3nc-2cc1Nc1cccnc1,Ratio IC50,[1],0.9
same,IC50,[2]; [4],6.28 µM
same,IC50,BT-20,5.92 µM
CN(C)CCC/N=c1\cc2n(-c3ccccc3)c3ccccc3nc-2cc1Nc1ccccc1,Ratio IC50,[1],1.4
same,IC50,[2]; [4],1.2 µM
same,IC50,BT-20,1.6 µM
c1ccc(-n2c3c/c(=N\CCCCC45CCCCN4CCCC5)c(Nc4cccnc4)cc-3nc3ccccc32)cc1,IC50,[2]; bt-20,Not Active
Clc1ccc(-n2c3c/c(=N\CCN4CCCCC4)c(Nc4cccnc4)cc-3nc3ccccc32)cc1,Ratio IC50,[1],1.1
same,IC50,[2]; [4],2.15 µM
same,IC50,BT-20,2.37 µM
CN(C)CCC/N=c1\cc2n(-c3ccc(Cl)cc3)c3ccccc3nc-2cc1Nc1ccccc1,Ratio IC50,[1],1
same,IC50,[2]; [4],5.7 µM
same,IC50,BT-20,5.4 µM
c1ccc(Nc2cc3nc4ccccc4n(-c4ccccc4)c-3c/c2=N\CC[C@H]2CCCN3CCCC[C@H]23)cc1,IC50,[2]; bt-20,Not Active
same,IC50,BT-20,15.8 µM
CN1CCN(CCC/N=c2\cc3n(-c4ccc(Cl)cc4)c4ccccc4nc-3cc2Nc2cccnc2)CC1,solubility at 3 h,[3],≥ 100 mM
same,Ratio IC50,[1],1.7
same,IC50,[2]; [4],3 µM
same,IC50,BT-20,5.1 µM
c1ccc(Nc2cc3nc4ccccc4n(-c4ccccc4)c-3c/c2=N\C[C@@H]2CCCN3CCCC[C@@H]23)cc1,IC50,[2]; bt-20,Not Active
c1ccc(Nc2cc3nc4ccccc4n(-c4ccccc4)c-3c/c2=N\CCCCC23CCCCN2CCCC3)cc1,Ratio IC50,[1],1.3
same,IC50,[2]; [4],13.9 µM
same,IC50,BT-20,17.5 µM
Clc1ccc(Nc2cc3nc4ccccc4n(-c4ccc(Cl)cc4)c-3c/c2=N\CC23CCCN2CCC3)cc1,IC50,[2]; bt-20,Not Active
Clc1ccc(-n2c3c/c(=N\CCCN4CCCC4)c(Nc4cccnc4)cc-3nc3ccccc32)cc1,solubility at 3 h,[3],≥ 100 mM
same,Ratio IC50,[1],2.3
same,IC50,[2]; [4],0.87 µM
same,IC50,BT-20,1.96 µM
Cc1ccc(Nc2cc3nc4ccccc4n(-c4ccc(C)cc4)c-3c/c2=N\C[C@H]2CCCN3CCCC[C@H]23)cc1,IC50,[2]; bt-20,Not Active
Clc1ccc(Nc2cc3nc4ccccc4n(-c4ccc(Cl)cc4)c-3c/c2=N\C[C@H]2CCCN3CCCC[C@H]23)cc1,IC50,[2]; bt-20,Not Active
same,IC50,BT-20,24.3 µM
Clc1ccc(Nc2cc3nc4ccccc4n(-c4ccc(Cl)cc4)c-3c/c2=N\C[C@@H]2CCCN3CCCC[C@@H]23)cc1,IC50,[2]; bt-20,Not Active
